What was measured:
[1] = target: Ephrin type-B receptor 3 (Homo sapiens) (UniProt P54753); experiment: Inhibition of wild-type human partial length EPHB3 (Q599 to T928 residues) expressed in Escherichia coli BL21 assessed as residual activity at 1000 nM after 30 mins by Kinomescan method relative to control
[2] = target: Cyclin-dependent kinase 4/cyclin D1 (Homo sapiens) (UniProt P11802+P24385); experiment: Inhibition of wild-type human full length CDK4/cyclinD1 (M1 to E303 residues) expressed in HEK293 cells assessed as residual activity at 1000 nM after 30 mins by Kinomescan method relative to control; type: cell-based
Method in brief: (§1)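 Single-point screen at a fixed 1 µM, run within a 456-kinase DiscoveRx KINOMEscan panel. Each kinase's read-out is Percent Control, i.e. signal relative to a control without compound. Hits were scored by a Percent Control < 35 cut-off, and an S(35) selectivity score was calculated across the non-mutant kinases.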

[3] = target: Ephrin type-B receptor 6 (Homo sapiens) (UniProt O15197); experiment: Inhibition of wild-type human partial length EPHB6 (Q634 to P948 residues) expressed in HEK293 cells assessed as residual activity at 1000 nM after 30 mins by Kinomescan method relative to control; type: cell-based
[4] = target: cAMP-dependent protein kinase catalytic subunit beta (Homo sapiens) (UniProt P22694); experiment: Inhibition of wild-type human full length PKAC-beta (M1 to F351 residues) expressed in Escherichia coli BL21 assessed as residual activity at 1000 nM after 30 mins by Kinomescan method relative to control
Method in brief: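 Single-concentration screen at 1 µM against a 456-kinase panel (KINOMEscan). Read-out is Percent Control for each kinase. Across the 403 non-mutant kinases, an S(35) selectivity score was derived as the fraction of kinases with Percent Control < 35.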

[5] = target: Ribosomal protein S6 kinase alpha-6 (Homo sapiens) (UniProt Q9UK32); experiment: Inhibition of wild-type human partial length C-terminal RSK4 kinase domain 2 (I401 to Y711 residues) expressed in Escherichia coli BL21 assessed as residual activity at 1000 nM after 30 mins by Kinomescan method relative to control
[6] = target: Serine/threonine-protein kinase 33 (Homo sapiens) (UniProt Q9BYT3); experiment: Inhibition of wild-type human full length STK33 (M1 to L514 residues) expressed in Escherichia coli BL21 assessed as residual activity at 1000 nM after 30 mins by Kinomescan method relative to control
[7] = target: Atypical kinase COQ8B, mitochondrial (Homo sapiens) (UniProt Q96D53); experiment: Inhibition of wild-type human full length ADCK4 (M1 to S544 residues) expressed in Escherichia coli BL21 assessed as residual activity at 1000 nM after 30 mins by Kinomescan method relative to control; method in brief: as §1
[8] = target: Serine/threonine-protein kinase haspin (Homo sapiens) (UniProt Q8TF76); experiment: Inhibition of wild-type human partial length HASPIN (I452 to K798 residues) expressed in HEK293 cells assessed as residual activity at 1000 nM after 30 mins by Kinomescan method relative to control; type: cell-based
[9] = target: Dual specificity mitogen-activated protein kinase kinase 4 (Homo sapiens) (UniProt P45985); experiment: Inhibition of wild-type human partial length MEK4 (S84 to D399 residues) expressed in HEK293 cells assessed as residual activity at 1000 nM after 30 mins by Kinomescan method relative to control; type: cell-based
[10] = target: Ribosomal protein S6 kinase alpha-5 (Homo sapiens) (UniProt O75582); experiment: Inhibition of wild-type human partial length N-terminal RPS6KA5 kinase domain 1 expressed in Escherichia coli BL21 assessed as residual activity at 1000 nM after 30 mins by Kinomescan method relative to control
[11] = target: Maternal embryonic leucine zipper kinase (Homo sapiens) (UniProt Q14680); experiment: Inhibition of wild-type human full length MELK (M1 to V651 residues) expressed in Escherichia coli BL21 assessed as residual activity at 1000 nM after 30 mins by Kinomescan method relative to control
Method in brief: (§2)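 Single-concentration screen at 1 µM across a 456-kinase KINOMEscan panel. The read-out is Percent Control for each kinase.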

[12] = target: Serine/threonine-protein kinase Nek4 (Homo sapiens) (UniProt P51957); experiment: Inhibition of wild-type human full length NEK4 (M1 to F841 residues) expressed in HEK293 cells assessed as residual activity at 1000 nM after 30 mins by Kinomescan method relative to control; type: cell-based; method in brief: as §2
[13] = target: Activated CDC42 kinase 1 (Homo sapiens) (UniProt Q07912); experiment: Inhibition of wild-type human partial length TNK2 (S159 to D474 residues) expressed in Escherichia coli BL21 assessed as residual activity at 1000 nM after 30 mins by Kinomescan method relative to control
[14] = target: Phosphatidylinositol 4-phosphate 3-kinase C2 domain-containing subunit beta (Homo sapiens) (UniProt O00750); experiment: Inhibition of wild-type human partial length PIK3C2B (M1 to L1634 residues) expressed in HEK293 cells assessed as residual activity at 1000 nM after 30 mins by Kinomescan method relative to control; type: cell-based
[15] = system: Mast/stem cell growth factor receptor Kit (Homo sapiens), P10721 [V559D]; experiment: Inhibition of human partial length KIT V559D mutant (Y545 to D952 residues) expressed in Escherichia coli BL21 assessed as residual activity at 1000 nM after 30 mins by Kinomescan method relative to control
Method in brief: (§3)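 KINOMEscan binding panel of 456 kinases, with the test compound at a single concentration of 1 µM. Read-out is Percent Control.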

[16] = system: Receptor-type tyrosine-protein kinase FLT3 (Homo sapiens), P36888 [N841I]; experiment: Inhibition of human partial length FLT3 N841I mutant (V592 to Y969 residues) expressed in Escherichia coli BL21 assessed as residual activity at 1000 nM after 30 mins by Kinomescan method relative to control; method in brief: as §3
[17] = target: Calcium/calmodulin-dependent protein kinase type II subunit gamma (Homo sapiens) (UniProt Q13555); experiment: Inhibition of wild-type human partial length CAMK2G (R9 to A303 residues) expressed in Escherichia coli BL21 assessed as residual activity at 1000 nM after 30 mins by Kinomescan method relative to control
[18] = target: Receptor-interacting serine/threonine-protein kinase 4 (Homo sapiens) (UniProt P57078); experiment: Inhibition of wild-type human partial length RIPK4 (M1 to V303 residues) expressed in HEK293 cells assessed as residual activity at 1000 nM after 30 mins by Kinomescan method relative to control; type: cell-based
[19] = target: Cyclin-dependent kinase 15 (Homo sapiens) (UniProt Q96Q40); experiment: Inhibition of wild-type human full length PFTAIRE2 (M1 to W384 residues) expressed in Escherichia coli BL21 assessed as residual activity at 1000 nM after 30 mins by Kinomescan method relative to control; method in brief: as §2
[20] = target: Serine/threonine-protein kinase Nek6 (Homo sapiens) (UniProt Q9HC98); experiment: Inhibition of wild-type human full length NEK6 (M8 to T313 residues) expressed in Escherichia coli BL21 assessed as residual activity at 1000 nM after 30 mins by Kinomescan method relative to control; method in brief: as §2
[21] = species: Homo sapiens; experiment: Inhibition of human partial length FLT3 ITD/D835V double mutant expressed in Escherichia coli BL21 assessed as residual activity at 1000 nM after 30 mins by Kinomescan method relative to control; method in brief: as §3

Sequence of Ephrin type-B receptor 6 (Homo sapiens) (O15197 whole entry, the tested form may be a part): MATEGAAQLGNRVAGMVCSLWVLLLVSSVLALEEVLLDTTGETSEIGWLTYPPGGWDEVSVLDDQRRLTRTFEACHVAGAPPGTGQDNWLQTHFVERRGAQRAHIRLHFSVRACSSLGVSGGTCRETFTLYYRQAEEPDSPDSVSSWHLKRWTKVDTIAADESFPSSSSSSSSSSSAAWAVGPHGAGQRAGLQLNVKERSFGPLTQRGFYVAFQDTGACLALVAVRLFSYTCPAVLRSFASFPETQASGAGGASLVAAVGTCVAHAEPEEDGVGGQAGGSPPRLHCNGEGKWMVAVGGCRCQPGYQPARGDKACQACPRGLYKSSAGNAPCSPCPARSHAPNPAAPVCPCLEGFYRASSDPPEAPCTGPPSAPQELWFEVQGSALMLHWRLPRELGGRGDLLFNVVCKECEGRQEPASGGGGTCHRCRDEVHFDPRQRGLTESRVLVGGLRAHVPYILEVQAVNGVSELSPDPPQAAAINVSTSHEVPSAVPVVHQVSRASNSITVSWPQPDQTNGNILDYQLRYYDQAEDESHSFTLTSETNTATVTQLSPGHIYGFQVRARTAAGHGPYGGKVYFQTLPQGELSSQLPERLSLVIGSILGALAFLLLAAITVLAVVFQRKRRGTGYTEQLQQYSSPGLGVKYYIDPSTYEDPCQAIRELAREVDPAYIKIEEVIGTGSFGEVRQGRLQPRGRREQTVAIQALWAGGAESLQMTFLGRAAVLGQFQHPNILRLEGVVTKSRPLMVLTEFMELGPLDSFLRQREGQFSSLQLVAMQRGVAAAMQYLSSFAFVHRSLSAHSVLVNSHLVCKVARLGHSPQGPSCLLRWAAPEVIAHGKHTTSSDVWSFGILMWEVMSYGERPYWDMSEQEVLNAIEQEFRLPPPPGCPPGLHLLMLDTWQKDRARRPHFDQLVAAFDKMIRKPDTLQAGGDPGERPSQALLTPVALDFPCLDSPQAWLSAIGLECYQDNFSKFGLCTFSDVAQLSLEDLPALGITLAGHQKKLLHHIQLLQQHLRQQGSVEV
Sequence of Atypical kinase COQ8B, mitochondrial (Homo sapiens) (Q96D53 whole entry, the tested form may be a part): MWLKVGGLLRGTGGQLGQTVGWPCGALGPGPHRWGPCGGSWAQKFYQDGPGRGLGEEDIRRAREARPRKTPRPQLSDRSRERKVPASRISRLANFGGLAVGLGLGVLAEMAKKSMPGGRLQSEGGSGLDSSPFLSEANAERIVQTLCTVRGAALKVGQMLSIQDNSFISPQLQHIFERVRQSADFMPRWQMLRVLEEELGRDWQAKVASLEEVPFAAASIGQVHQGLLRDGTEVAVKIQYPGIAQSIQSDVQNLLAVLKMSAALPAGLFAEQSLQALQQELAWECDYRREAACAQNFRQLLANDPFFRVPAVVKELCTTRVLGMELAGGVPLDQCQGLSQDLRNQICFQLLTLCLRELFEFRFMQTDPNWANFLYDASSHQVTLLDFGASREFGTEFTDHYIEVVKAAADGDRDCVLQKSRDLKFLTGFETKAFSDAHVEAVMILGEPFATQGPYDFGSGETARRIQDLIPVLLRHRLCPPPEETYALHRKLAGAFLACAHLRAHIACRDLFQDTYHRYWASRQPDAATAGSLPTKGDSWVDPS
Sequence of Serine/threonine-protein kinase Nek6 (Homo sapiens) (Q9HC98 whole entry, the tested form may be a part): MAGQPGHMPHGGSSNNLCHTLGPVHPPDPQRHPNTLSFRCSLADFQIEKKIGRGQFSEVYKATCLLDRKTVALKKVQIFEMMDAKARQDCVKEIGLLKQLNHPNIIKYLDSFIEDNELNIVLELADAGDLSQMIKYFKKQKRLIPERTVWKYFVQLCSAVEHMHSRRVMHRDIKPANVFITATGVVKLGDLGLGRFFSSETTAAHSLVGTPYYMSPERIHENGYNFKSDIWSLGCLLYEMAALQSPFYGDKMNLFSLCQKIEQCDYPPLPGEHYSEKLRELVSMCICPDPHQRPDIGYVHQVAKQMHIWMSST
Sequence of Calcium/calmodulin-dependent protein kinase type II subunit gamma (Homo sapiens) (Q13555 whole entry, the tested form may be a part): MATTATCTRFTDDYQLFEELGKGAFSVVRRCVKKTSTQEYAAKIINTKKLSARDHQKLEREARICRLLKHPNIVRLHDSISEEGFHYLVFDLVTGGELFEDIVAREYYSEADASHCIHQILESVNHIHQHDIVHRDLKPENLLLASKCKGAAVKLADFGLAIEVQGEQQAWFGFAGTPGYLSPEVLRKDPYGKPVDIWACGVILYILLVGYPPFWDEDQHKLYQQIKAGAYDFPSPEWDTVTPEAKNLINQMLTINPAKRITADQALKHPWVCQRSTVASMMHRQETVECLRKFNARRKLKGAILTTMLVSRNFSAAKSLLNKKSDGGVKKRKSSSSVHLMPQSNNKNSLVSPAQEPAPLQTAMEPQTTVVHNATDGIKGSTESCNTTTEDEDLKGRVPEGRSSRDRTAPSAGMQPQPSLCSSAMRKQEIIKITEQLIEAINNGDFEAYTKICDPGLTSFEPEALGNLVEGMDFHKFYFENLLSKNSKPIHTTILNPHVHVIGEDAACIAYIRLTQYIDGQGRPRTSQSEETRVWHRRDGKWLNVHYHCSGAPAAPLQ
Sequence of Serine/threonine-protein kinase Nek4 (Homo sapiens) (P51957 whole entry, looked up, the tested form may be a part): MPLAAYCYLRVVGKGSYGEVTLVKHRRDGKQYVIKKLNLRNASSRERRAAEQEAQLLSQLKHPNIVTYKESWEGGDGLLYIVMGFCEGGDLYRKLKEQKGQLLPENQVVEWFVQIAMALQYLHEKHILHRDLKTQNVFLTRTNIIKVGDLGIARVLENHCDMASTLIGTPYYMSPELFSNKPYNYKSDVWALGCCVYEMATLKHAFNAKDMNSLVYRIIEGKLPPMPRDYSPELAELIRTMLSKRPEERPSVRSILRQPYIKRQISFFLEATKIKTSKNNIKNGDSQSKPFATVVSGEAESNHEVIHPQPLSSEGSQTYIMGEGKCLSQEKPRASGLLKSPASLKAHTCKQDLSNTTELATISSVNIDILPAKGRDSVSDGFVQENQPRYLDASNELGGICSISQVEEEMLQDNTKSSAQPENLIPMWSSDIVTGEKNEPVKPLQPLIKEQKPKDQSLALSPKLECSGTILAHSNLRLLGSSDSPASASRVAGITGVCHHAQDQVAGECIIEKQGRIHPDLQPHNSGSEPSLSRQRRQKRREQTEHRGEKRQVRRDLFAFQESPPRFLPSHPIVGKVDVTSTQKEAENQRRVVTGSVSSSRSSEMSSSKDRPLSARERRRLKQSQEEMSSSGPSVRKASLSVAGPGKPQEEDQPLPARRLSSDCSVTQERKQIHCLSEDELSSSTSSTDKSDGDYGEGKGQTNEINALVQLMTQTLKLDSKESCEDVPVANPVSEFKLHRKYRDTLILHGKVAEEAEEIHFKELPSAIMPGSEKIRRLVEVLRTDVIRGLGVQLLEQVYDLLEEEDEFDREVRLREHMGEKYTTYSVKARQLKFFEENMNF
Sequence of Mast/stem cell growth factor receptor Kit (Homo sapiens), P10721 [V559D] (P10721 whole entry V559D, the tested form may be a part): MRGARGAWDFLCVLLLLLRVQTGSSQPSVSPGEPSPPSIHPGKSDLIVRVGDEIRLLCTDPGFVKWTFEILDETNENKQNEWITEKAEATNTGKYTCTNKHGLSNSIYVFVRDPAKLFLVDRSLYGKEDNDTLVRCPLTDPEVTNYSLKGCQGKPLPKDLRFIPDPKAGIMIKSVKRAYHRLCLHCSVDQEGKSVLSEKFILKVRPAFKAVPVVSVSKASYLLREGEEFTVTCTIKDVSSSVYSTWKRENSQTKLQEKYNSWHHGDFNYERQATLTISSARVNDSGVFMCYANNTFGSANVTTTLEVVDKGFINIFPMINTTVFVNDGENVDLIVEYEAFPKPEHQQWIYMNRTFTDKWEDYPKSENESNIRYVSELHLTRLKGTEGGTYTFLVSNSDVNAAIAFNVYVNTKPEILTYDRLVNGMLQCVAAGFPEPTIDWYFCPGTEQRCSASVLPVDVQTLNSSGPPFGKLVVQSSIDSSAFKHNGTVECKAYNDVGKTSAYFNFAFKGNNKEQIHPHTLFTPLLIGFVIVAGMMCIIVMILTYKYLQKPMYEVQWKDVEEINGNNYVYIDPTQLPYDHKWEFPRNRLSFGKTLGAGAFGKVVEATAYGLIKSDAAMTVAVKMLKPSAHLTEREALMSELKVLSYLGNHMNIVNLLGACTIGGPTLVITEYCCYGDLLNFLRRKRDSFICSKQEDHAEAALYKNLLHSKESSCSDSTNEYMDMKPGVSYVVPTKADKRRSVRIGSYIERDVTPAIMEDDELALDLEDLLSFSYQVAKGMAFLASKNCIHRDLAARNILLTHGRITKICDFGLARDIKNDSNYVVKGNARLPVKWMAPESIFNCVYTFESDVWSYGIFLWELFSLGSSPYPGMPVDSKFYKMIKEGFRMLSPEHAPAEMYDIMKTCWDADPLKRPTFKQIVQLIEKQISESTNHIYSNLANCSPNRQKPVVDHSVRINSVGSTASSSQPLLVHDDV
Sequence of Maternal embryonic leucine zipper kinase (Homo sapiens) (Q14680 whole entry, looked up, the tested form may be a part): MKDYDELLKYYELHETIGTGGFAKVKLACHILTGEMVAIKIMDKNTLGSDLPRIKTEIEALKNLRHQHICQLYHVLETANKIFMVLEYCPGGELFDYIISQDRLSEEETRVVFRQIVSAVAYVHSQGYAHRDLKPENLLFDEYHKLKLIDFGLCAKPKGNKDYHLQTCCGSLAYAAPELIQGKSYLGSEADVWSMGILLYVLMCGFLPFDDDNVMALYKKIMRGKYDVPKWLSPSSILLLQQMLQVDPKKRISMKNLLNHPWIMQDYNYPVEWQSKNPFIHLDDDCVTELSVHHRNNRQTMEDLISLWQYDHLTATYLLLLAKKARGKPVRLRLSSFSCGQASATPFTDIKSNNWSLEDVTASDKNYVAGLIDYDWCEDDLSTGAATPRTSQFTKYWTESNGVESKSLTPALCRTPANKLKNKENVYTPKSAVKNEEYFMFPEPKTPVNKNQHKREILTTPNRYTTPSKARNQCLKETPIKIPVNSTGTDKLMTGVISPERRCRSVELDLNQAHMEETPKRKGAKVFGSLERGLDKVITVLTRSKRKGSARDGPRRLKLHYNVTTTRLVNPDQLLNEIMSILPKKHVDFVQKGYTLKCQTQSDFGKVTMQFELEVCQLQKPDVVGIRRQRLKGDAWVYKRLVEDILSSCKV

SMILES: COc1cc(OC)c(Cl)c(N2Cc3cnc(Nc4ccc(F)cc4)nc3N(C3CCN(C(=O)/C=C/CN(C)C)CC3)C2=O)c1Cl
- Activity [1]: 100%
- Activity [2]: 100%
- Activity [3]: 67%
- Activity [4]: 95%
- Activity [5]: 94%
- Activity [6]: 100%
- Activity [7]: 94%
- Activity [8]: 61%
- Activity [9]: 100%
- Activity [10]: 99%
- Activity [11]: 100%
- Activity [12]: 100%
- Activity [13]: 100%
- Activity [14]: 89%
- Activity [15]: 11%
- Activity [16]: 88%
- Activity [17]: 100%
- Activity [18]: 100%
- Activity [19]: 100%
- Activity [20]: 100%
- Activity [21]: 98%

Reference: ChEMBL document CHEMBL4043093, “2-Oxo-3, 4-dihydropyrimido[4, 5-d]pyrimidinyl derivatives as new irreversible pan fibroblast growth factor receptor (FGFR) inhibitors” (Eur J Med Chem, 2017)
